Measurements published in ChEMBL document CHEMBL1150245, “1-Aryl-2-dimethylaminomethyl-2-propen-1-one hydrochlorides and related adducts: A quest for selective cytotoxicity for malignant cells” (Bioorg Med Chem, 2008).
The source made the active and inactive calls. The calls are words filed in the database; no cut-off is given here.

Legend:
[1] = Cytotoxicity against human HGF cells; assay type: cell-based
In short: (§1)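 CC50 is the concentration killing 50% of cells, tested up to a highest concentration of 400 μM. Each value is the average of two independent determinations.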

CCRF-CEM [2] = assay: Cytotoxicity against human CEM cells after 72 hrs; assay type: functional, cell-based
In short: (§2)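 Human transformed T-lymphocytes exposed to a range of compound concentrations at 37 °C for 72 h. IC50 is the concentration giving 50% inhibition of cell growth.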

[3] = Cytotoxicity against human HPLF cells; assay type: cell-based; in short: as §1
[4] = Cytotoxicity against human Molt4/C8 cells after 72 hrs; assay type: functional, cell-based; settings: MOLT-4, 72 h; in short: as §2
HSC-2 [5] = assay: Cytotoxicity against human HSC2 cells; assay type: functional; in short: as §1
HL-60 [6] = assay: Cytotoxicity against human HL60 cells; assay type: functional; in short: as §1
K562 = assay: Cytotoxicity against human K562 cells; assay type: functional, cell-based
In short: (§3)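 Part of a human tumour cell line panel screen run by a literature procedure with compounds at 10−8–10−4 M. GI50 is the concentration giving 50% growth inhibition. Where 50% inhibition was not reached at 100 μM, 100 μM was used as the value.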

L1210 [7] = assay: Cytotoxicity against mouse L1210 cells after 48 hrs; settings: L1210, 48 h
[8] = Cytotoxicity against human HPC cells; assay type: cell-based; in short: as §1
SR = assay: Cytotoxicity against human SR cells; assay type: cell-based; in short: as §3
CCRF-CEM [9] = assay: Cytotoxicity against human CCRF-CEM cells; assay type: functional, cell-based; in short: as §3
HSC-4 = assay: Cytotoxicity against human HSC4 cells; assay type: functional; in short: as §1
RPMI-8226 = assay: Cytotoxicity against human RPMI8226 cells; assay type: functional, cell-based; in short: as §3
HL-60 [10] = assay: Induction of apoptosis assessed as activation of caspase 3 activity in human HL60 cells after 4 hrs; assay type: functional, cell-based
In short: (§4)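 Caspase activation measured in neoplastic cells seeded at 4 × 10^4 cells and incubated with compound for 4 h. Each value is the mean of two or three experiments.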

L1210 [11] = assay: Cytotoxicity against mouse L1210 cells after 72 hrs; assay type: functional, cell-based; settings: L1210, 72 h
HSC-2 [12] = assay: Induction of apoptosis assessed as activation of caspase 3 activity in human HSC2 cells after 4 hrs; assay type: functional, cell-based; in short: as §4
HL-60 [13] = assay: Induction of apoptosis in human HL60 cells after 6 hrs; assay type: functional, cell-based
In short: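 Apoptosis read out as DNA fragmentation. 5 × 10^5 cells were incubated for 6 h with 0.5, 1, 2, 4, 8 or 16 μM compound. DNA was run alongside a molecular weight marker and scored for an internucleosomal ladder versus a smear. The experiment was repeated.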

HL-60 [14] = assay: Induction of apoptosis assessed as activation of caspase 8 activity in human HL60 cells after 4 hrs; assay type: functional, cell-based; in short: as §4
HL-60 [15] = assay: Induction of apoptosis assessed as activation of caspase 9 activity in human HL60 cells after 4 hrs; assay type: functional, cell-based; in short: as §4

Row | Compound | CC50 [1] | IC50 (CCRF-CEM [2]) | CC50 [3] | IC50 [4] | CC50 (HSC-2 [5]) | CC50 (HL-60 [6]) | IC50 (K562) | IC50 (L1210 [7]) | CC50 [8] | IC50 (SR) | IC50 (CCRF-CEM [9]) | CC50 (HSC-4) | IC50 (RPMI-8226) | Activity (HL-60 [10]) | IC50 (L1210 [11]) | Activity (HSC-2 [12]) | Activity (HL-60 [13]) | Activity (HL-60 [14]) | Activity (HL-60 [15])
1 | CN(C)CC(CO)C(=O)c1ccc(Cl)cc1 (configuration not stated) | 5.8 µM | 33.1 µM | 12 µM | 30.9 µM | 6 µM | < 3.1 µM | 330 nM | 22 µM | 5.4 µM | 0.63 µM | 320 nM | 8 µM |  |  |  |  |  |  | 
2 | N[C@@H](Cc1ccc(N(CCCl)CCCl)cc1)C(=O)O [MELPHALAN] | > 200 µM |  | > 200 µM |  | 35 µM | 6 µM |  |  | > 200 µM |  | 6170 nM | 81 µM | 66.1 µM |  |  |  |  |  | 
3 | C=C(CN(C)C)C(=O)c1ccc(OC)cc1 | 6.8 µM | 10.6 µM | 9.2 µM | 21.3 µM | 5.9 µM | < 3.4 µM | 1050 nM |  | 5.1 µM | 14.5 µM | 370 nM | 6.1 µM | 21.4 µM | Active | 5.08 µM | Active | Active | Active | Active
4 | CN(C)CC(CO)C(=O)c1ccccc1 (configuration not stated) | 4.4 µM | 1.42 µM | 5.2 µM | 5.84 µM | 5.2 µM | 0.41 µM |  | 1.65 µM | 5.5 µM |  |  | 6.5 µM |  |  |  |  |  |  | 
5 | C=C(CN(C)C)C(=O)c1ccc(Cl)cc1 | 6.1 µM | 32.6 µM | 9.2 µM | 30.2 µM | 5.1 µM | < 3.1 µM | 3470 nM | 26.5 µM | 6 µM | 3.98 µM | 3310 nM | 6.4 µM |  |  |  |  |  |  | 
6 | CN(C)CC(CSCCO)C(=O)c1ccc([N+](=O)[O-])cc1 (configuration not stated) | 390 µM | > 500 µM | 400 µM | > 500 µM | 165 µM | 353 µM | > 100000 nM | > 500 µM | 400 µM | > 100 µM | > 100000 nM | 264 µM | 38 µM |  |  |  |  |  | 
7 | C=C(CN(C)C)C(=O)c1ccc([N+](=O)[O-])cc1 | 19.3 µM | 7.91 µM | 26 µM | 8.95 µM | 8.2 µM | 1.6 µM |  | 8.61 µM | 30 µM |  |  | 19 µM |  |  |  |  |  |  | 
8 | Cc1ccc(C(=O)C(CO)CN(C)C)cc1 (configuration not stated) | 4.9 µM | 8.22 µM | 9.8 µM | 21 µM | 6.3 µM | < 3.1 µM |  | 6.55 µM | 5.7 µM |  |  | 5.8 µM |  |  |  |  |  |  | 
9 | COc1ccc(C(=O)C(CO)CN(C)C)cc1 (configuration not stated) | 4 µM | 1.15 µM | 4.9 µM | 4.9 µM | 2.5 µM | 0.46 µM | 490 nM | 1.57 µM | 5.3 µM |  |  | 5.2 µM | 20 µM |  |  |  |  |  | 
10 | C=C(CN(C)C)C(=O)c1ccc(C)cc1 | 6.1 µM | 11.4 µM | 8.1 µM | 35.5 µM | 3.4 µM | 0.45 µM |  | 11.1 µM | 6.9 µM |  |  | 7.6 µM |  |  |  |  |  |  | 
11 | C=C(CN(C)C)C(=O)c1ccccc1 | 26 µM | 65.6 µM | 52 µM | 146 µM | 29 µM | 12 µM | 2190 nM |  | 31 µM | 0.55 µM | 400 nM | 33 µM | 1.91 µM |  | 52.2 µM |  |  |  | 
12 | CN(C)CC(CO)C(=O)c1ccc([N+](=O)[O-])cc1 (configuration not stated) | 271 µM | 12.2 µM | 176 µM | 36.8 µM | 73 µM | 35 µM |  | 42.6 µM | 227 µM |  |  | 99 µM |  |  |  |  |  |  | 
